Series [1] has as its system Hepatitis C virus. Nature of the series: Antiviral activity against Hepatitis C virus infected human Huh-5-2 cells assessed as inhibition of luciferase activity after 4 days by RNA replicon assay. It counts as functional, organism-based, Hepacivirus hominis. The note with it: Huh-5-2, 96 h. Summed up:
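Huh-5-2 subgenomic HCV replicon cells seeded 5000/well in complete DMEM with 250 µg/mL G418, 24 h at 37 °C (5% CO2). Threefold serial compound dilutions then added in DMEM without G418, 4 days at 37 °C. Replication read as luciferase activity (Steady-Glo). EC50 = concentration giving 50% inhibition of luciferase signal.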
(A replicon is a self-replicating genome or part of one, used to study replication in cells.)

A short description of series [2]: Cytotoxicity against human Huh-5-2 cells. It counts as cell-based. The method in brief: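 Exponentially growing Huh-5-2 cells treated with compound. CC50 taken as the concentration that inhibits cell proliferation by 50%.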
A further series relates to PaCa. The series is described as follows: Cytotoxicity against human MIA PaCa cells upto 200 uM by MTT assay. It counts as functional, cell-based. The method in brief:
(§1)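 MiaPaCa, Capan-2 and PC-3 cells tested by MTT assay at concentrations up to 200 µM.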

The next series deals with Capan-2. The series is described as follows: Cytotoxicity against human Capan2 cells upto 200 uM by MTT assay. It counts as functional, cell-based. The method in brief:
as §1
(Tetrazolium dyes change colour on reduction, which living cells bring about.)

The subject of series [3] is Hepatitis C virus. Nature of the series: Antiviral activity against Hepatitis C virus infected human Huh-9-13 cells assessed as reduction of HCV RNA level after 4 days by RT-PCR. Type of series: functional, organism-based, Hepacivirus hominis. The note with it: 96 h. The method in brief:
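Huh-9-13 replicon cells seeded 5000/well in complete DMEM with 1,000 µg/mL G418, 24 h at 37 °C. Threefold serial compound dilutions added in DMEM without G418, 4 days at 37 °C. Monolayers PBS-washed, lysed in RLT buffer, replicon RNA measured by quantitative real-time PCR. EC50 = 50% reduction in HCV RNA versus untreated control.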

The test system of a further series is PC-3. The series is described as follows: Cytotoxicity against human PC3 cells upto 200 uM by MTT assay. It counts as functional, cell-based. Summed up: as §1
The test system of the next series is Huh-5-2. Nature of the series: Cytotoxicity against human Huh-5-2 cells at 50 ug/ml. Type of series: cell-based.

Converted amounts (≈) assume the structure as drawn. Bounds are passed on as bounds.

A word on the EC50: it is the concentration needed to bring the measured effect to its halfway point. What is called CC50 is the concentration giving 50% cytotoxicity. Low values mean harm at low concentration, high ones better tolerance by the cells.

As to `NC(=O)c1ncn([C@@H]2O[C@H](CO)[C@@H](O)[C@H]2O)n1` [RIBAVIRIN], the EC50 in the series on Hepatitis C virus [1] came out at 7 µg/mL (≈ 28.7 µM). In series [2], it took 21 µg/mL (≈ 86 µM) to reach half-maximal cytotoxicity (CC50).

`NC(=O)c1nc(C#Cc2ccccc2)n(COCCO)n1`: the EC50 is 18 µg/mL (≈ 62.9 µM) in the series on Hepatitis C virus [1] and greater than 50 µg/mL in the series on Hepatitis C virus [3]. Also, the Activity result in the series on PaCa, with Capan-2 and in the series on PC-3 was “Not toxic” in each case. The same compound showed a CC50 in series [2] greater than 50 µg/mL.

`COc1ccc(C#Cc2nc(C(N)=O)nn2COCCO)cc1`: the EC50 with Hepatitis C virus [1] is greater than 50 µg/mL. The compound also displayed a CC50 in series [2] greater than 50 µg/mL.

Take `NC(=O)c1nc(C#CCCCCl)n(COCCO)n1`: the EC50 in the series with Hepatitis C virus [1] is greater than 50 µg/mL. The same compound came in with a CC50 in series [2] greater than 50 µg/mL.

`NC(=O)c1nc(C#Cc2ccc(F)cc2)n(COCCO)n1`: the EC50 in the series on Hepatitis C virus [1] came out at 22 µg/mL (≈ 72.3 µM). The Activity entry with PaCa, in the series on Capan-2 and in the series with PC-3 was “Not toxic” in each case. The same compound returned a CC50 in series [2] greater than 50 µg/mL.

`NC(=O)c1nc(C#Cc2ccc(C(F)(F)F)cc2)n(COCCO)n1`: in the series with Hepatitis C virus [1], the EC50 came out at 5 µg/mL (≈ 14.1 µM). The compound also returned a CC50 in series [2] of 20 µg/mL (≈ 56.5 µM).

`NC(=O)c1nc(C#CC2=CCCCC2)n(COCCO)n1`: the half-maximal effective concentration (EC50) in the series with Hepatitis C virus [1] is greater than 50 µg/mL. For the same compound, the CC50 in series [2] is greater than 50 µg/mL.

`NC(=O)c1nc(C#Cc2cccc(F)c2)n(COCCO)n1`: the EC50 with Hepatitis C virus [1] turned out to be 10 µg/mL (≈ 32.9 µM). Also, in series [2], half-maximal cytotoxicity (CC50) was put at 29 µg/mL (≈ 95.3 µM).

Regarding `Cc1ccc(C#Cc2nc(C(N)=O)nn2COCCO)cc1`, the EC50 in the series with Hepatitis C virus [1] came out at 16 µg/mL (≈ 53.3 µM). This compound also showed a CC50 in series [2] greater than 50 µg/mL. The same compound came in with an Activity in the series with Huh-5-2 of less than 80%.

Turning to `NC(=O)c1nc(C#CC2(O)CCCC2)n(COCCO)n1`, the EC50 with Hepatitis C virus [1] is greater than 50 µg/mL. This compound also had a CC50 in series [2] greater than 50 µg/mL.

On to `CCCCCc1ccc(C#Cc2nc(C(N)=O)nn2COCCO)cc1`, for which the EC50 with Hepatitis C virus [1] amounted to 22 µg/mL (≈ 61.7 µM). The same compound came in with a CC50 in series [2] of 25 µg/mL (≈ 70.1 µM).

Take `NC(=O)c1nc(C#CC2(O)CCCCC2)n(COCCO)n1`: the EC50 in the series with Hepatitis C virus [1] was greater than 50 µg/mL. The CC50 in series [2] is greater than 50 µg/mL.

`NC(=O)c1nc(C#Cc2ccccc2F)n(COCCO)n1`: the EC50 in the series on Hepatitis C virus [1] was 20 µg/mL (≈ 65.7 µM). The CC50 in series [2] was greater than 50 µg/mL. In the series with Huh-5-2, this compound gave an Activity of less than 80%.

The record behind these values is ChEMBL document CHEMBL1150316, “Arylethynyltriazole acyclonucleosides inhibit hepatitis C virus replication” (Bioorg Med Chem Lett, 2008).
